1 molecule from ChEMBL document CHEMBL3861974, “Discovery of a Selective Aurora A Kinase Inhibitor by Virtual Screening” (J Med Chem, 2016) can be followed below.

Structures are written as SMILES. Active and inactive are the calls of the source. No cut-off for these calls is given here. Where only a bound is given, the exact number is not on record here.

The target in experiment [1] is T1, Aurora kinase B (Homo sapiens, UniProt Q96GD4). The experiment in a line: Inhibition of Aurora B kinase in human HeLa Kyoto cells assessed as induction of accumulation of cells at 16N DNA contant incubated for 48 hrs at 10 uM by flow cytometry. The class given is cell-based. In short, it runs like this:
(§1)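 Cells were treated for 48 h, stained with propidium iodide, and DNA content was analysed by flow cytometry. Cells with 8N and 16N DNA content were scored as a readout of defective cytokinesis.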
(In general: In flow cytometry, cells or beads pass a laser one at a time.)

The target of experiment [2] is T2, Aurora kinase A (Homo sapiens, UniProt O14965).
T2 sequence (O14965 whole entry): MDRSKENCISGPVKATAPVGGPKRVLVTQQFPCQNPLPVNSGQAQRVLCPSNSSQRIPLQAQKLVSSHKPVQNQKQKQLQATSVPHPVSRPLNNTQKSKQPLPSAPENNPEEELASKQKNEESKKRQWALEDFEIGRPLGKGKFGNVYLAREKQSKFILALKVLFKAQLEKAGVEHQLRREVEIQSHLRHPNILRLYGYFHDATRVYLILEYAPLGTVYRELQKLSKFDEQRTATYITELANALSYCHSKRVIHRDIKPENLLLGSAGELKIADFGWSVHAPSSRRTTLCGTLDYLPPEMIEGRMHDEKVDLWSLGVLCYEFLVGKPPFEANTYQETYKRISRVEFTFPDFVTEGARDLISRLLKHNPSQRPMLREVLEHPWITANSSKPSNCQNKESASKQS
The experiment is described as follows: Inhibition of His-tagged human Aurora A kinase ([…] residues) expressed in Escherichia coli BL21 (DE3) Rosetta cells using biotinylated STK2 substrate incubated for 30 mins in presence of 0.002 uM TPX2 by HTRF assay. In short, it runs like this: (§2)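 Biochemical kinase inhibition was read by HTRF with 20 µM ATP. Aurora B was assayed as its complex with the activator INCENP. For Aurora A, IC50 curves were recorded at different TPX2 concentrations.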

In experiment [3] the target is T3, Phosphatidylinositol 5-phosphate 4-kinase type-2 gamma (Homo sapiens, UniProt Q8TBX8).
T3 sequence (Q8TBX8 whole entry): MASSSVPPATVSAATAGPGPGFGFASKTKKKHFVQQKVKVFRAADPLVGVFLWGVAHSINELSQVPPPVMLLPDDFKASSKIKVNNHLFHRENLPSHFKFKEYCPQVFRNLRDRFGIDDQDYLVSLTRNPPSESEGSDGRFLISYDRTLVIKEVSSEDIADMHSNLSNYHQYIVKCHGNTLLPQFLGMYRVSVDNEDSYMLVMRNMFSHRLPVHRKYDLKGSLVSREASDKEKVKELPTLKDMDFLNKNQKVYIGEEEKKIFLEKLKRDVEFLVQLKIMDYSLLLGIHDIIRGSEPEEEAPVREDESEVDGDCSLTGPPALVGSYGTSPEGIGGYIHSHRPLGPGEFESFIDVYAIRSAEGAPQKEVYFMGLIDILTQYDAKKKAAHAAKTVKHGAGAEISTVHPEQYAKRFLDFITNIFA
The experiment is described as follows: Binding affinity to human PIP5K2C expressed in Escherichia coli BL21 cells incubated for 1 hr by active site directed binding competition assay. In short, it runs like this: (§3)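 Kinome scan of 456 kinases using an active-site-directed binding competition assay, followed by determination of binding affinities (Kd). Aurora B in this scan was free enzyme without INCENP.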

Experiment [4] deals with T4, Aurora kinase A (Homo sapiens) (UniProt O14965).
T4 sequence (whole entry): T2 sequence (O14965 whole entry)
The experiment in a line: Inhibition of Aurora A kinase in human HeLa Kyoto cells assessed as induction of defective chromosome alignment during metaphase at 10 uM incubated for 20 hrs. It is filed as cell-based. In outline: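 HeLa Kyoto cells were treated overnight and stained for pThr288 Aurora A, α-tubulin and DNA. Cells with chromosomes not aligned on the metaphase plate were scored. Experiment repeated twice, SD. Rescue variant: cells transfected with GFP-Aurora A wild-type, Arg137Ala or Trp277Ala before treatment; only highest expressers analysed, ≥100 cells per condition.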

The target of experiment [5] is T2, Aurora kinase A. The experiment in a line: Inhibition of His-tagged human Aurora A kinase ([…] residues) expressed in Escherichia coli BL21 (DE3) Rosetta cells using biotinylated STK2 substrate incubated for 30 mins by HTRF assay. (In general: TR-FRET usually uses a lanthanide donor and a delayed reading to cut background.)
Experiment [6] deals with T1, Aurora kinase B. The experiment is described as follows: Inhibition of Aurora B kinase in human HeLa Kyoto cells assessed as effect on distribution of phspho-histone H3 ser10 level incubated for 20 hrs.
Experiment [7] in a line: Glutathione reactivity at 30 uM assessed as retention time for GSH adduct formation after 24 hrs in presence of 5 mM GSH, pH 7.4 buffer at 37 degC by LC-MS method. In short, it runs like this: (§4)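 Test compound at 30 µM was incubated with 5 mM GSH in H2O/CH3CN (4:1) at 37 °C and followed by LC-MS over 24 h. The GSH adduct was identified by MS. Parent was quantified by integrating its 310 nm absorption peak against 9-methylcarbazole as internal control. Values are the average of two independent experiments.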

The test system of another experiment is HeLa Kyoto. The experiment is described as follows: Increase in mitotic index in human HeLa Kyoto cells incubated for 20 hrs. It is filed as functional, cell-based. In outline: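 HeLa Kyoto cells were incubated overnight with compound, and the fraction of mitotic cells was scored. The experiment was repeated twice; mean ± SD.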
In experiment [8] the target is Death-associated protein kinase 2 (Homo sapiens, UniProt Q9UIK4). The experiment is described as follows: Binding affinity to human DAPK2 expressed in Escherichia coli BL21 cells incubated for 1 hr by active site directed binding competition assay. In short, it runs like this:
as §3

For experiment [9], the target named is T4, Aurora kinase A (Homo sapiens). The experiment is described as follows: Inhibition of Aurora A kinase localization at spindle microtubules in human HeLa Kyoto cells at 10 uM incubated for 20 hrs. The class given is cell-based. In short, it runs like this: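 HeLa Kyoto cells were treated overnight, then immunostained for Aurora A and TPX2 with DNA counterstain. Aurora A at spindle microtubules versus centrosomes was assessed by fluorescence imaging.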

The target in experiment [10] is T1, Aurora kinase B. The experiment in a line: Inhibition of Aurora B kinase in human HeLa Kyoto cells assessed as induction of accumulation of cells at 8N DNA contant incubated for 48 hrs at 10 uM by flow cytometry. The class given is cell-based. In outline:
as §1

Experiment [11] addresses T2, Aurora kinase A. The experiment is described as follows: Binding affinity to human Aurora A kinase expressed in Escherichia coli BL21 cells incubated for 1 hr by active site directed binding competition assay. In outline: as §3
In experiment [12] the target is T2, Aurora kinase A. The experiment in a line: Inhibition of Aurora A kinase autophosphorylation at Thr288 in human HeLa Kyoto cells incubated for 20 hrs. It is filed as cell-based.
A short description of experiment [13]: Glutathione reactivity at 30 uM assessed as GSH adduct formation after 24 hrs in presence of 5 mM GSH, pH 7.4 buffer at 37 degC by LC-MS method. In outline:
as §4

Experiment [14] concerns the target T2, Aurora kinase A. The experiment is described as follows: Inhibition of His-tagged human Aurora A kinase ([…] residues) expressed in Escherichia coli BL21 (DE3) Rosetta cells using biotinylated STK2 substrate incubated for 30 mins in presence of 2 uM TPX2 by HTRF assay. In short, it runs like this:
as §2

For the next experiment, the target named is T5, Aurora kinase C (Homo sapiens, UniProt Q9UQB9).
T5 sequence (Q9UQB9 whole entry): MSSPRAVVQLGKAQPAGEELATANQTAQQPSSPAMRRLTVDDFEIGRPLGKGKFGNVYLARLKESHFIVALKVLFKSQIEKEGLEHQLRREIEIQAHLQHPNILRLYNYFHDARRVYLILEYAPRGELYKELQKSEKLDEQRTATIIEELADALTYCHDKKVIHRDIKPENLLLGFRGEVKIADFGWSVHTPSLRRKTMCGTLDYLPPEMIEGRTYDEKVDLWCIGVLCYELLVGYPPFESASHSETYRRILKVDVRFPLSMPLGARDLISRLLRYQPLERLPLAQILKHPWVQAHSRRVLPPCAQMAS
The experiment in a line: Binding affinity to human Aurora C kinase expressed in Escherichia coli BL21 cells incubated for 1 hr by active site directed binding competition assay. In short, it runs like this: as §3

T1 sequence (Q96GD4 whole entry): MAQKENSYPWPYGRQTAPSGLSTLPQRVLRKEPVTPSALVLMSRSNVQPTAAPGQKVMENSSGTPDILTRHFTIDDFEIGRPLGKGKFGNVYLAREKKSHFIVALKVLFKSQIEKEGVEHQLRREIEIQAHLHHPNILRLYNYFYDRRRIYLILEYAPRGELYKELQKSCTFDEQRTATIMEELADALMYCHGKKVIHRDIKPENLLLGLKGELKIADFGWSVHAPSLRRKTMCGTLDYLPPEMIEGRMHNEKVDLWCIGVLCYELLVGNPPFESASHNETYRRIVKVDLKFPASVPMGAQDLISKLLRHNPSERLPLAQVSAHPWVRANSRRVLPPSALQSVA
Chain of Death-associated protein kinase 2 (Q9UIK4 whole entry): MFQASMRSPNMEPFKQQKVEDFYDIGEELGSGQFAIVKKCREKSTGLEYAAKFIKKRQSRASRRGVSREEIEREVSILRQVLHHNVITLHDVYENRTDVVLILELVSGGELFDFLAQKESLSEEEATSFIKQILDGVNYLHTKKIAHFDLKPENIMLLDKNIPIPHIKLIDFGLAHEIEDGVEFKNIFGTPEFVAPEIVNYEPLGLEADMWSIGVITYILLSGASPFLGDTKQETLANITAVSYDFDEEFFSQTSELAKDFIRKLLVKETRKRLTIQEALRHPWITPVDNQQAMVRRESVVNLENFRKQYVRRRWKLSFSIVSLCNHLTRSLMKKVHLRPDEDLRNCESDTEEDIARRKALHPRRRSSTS

`CCc1ccc(/N=C2\S/C(=C\c3ccnc(Nc4ccc(C(=O)O)cn4)c3)C(=O)N2C)cc1`: the inhibition entry (on Aurora kinase B [1]; in experiment [4]; in experiment [9]; on Aurora kinase B [10]) was “Active” each time. The IC50 (usually the concentration that gives 50% inhibition) is 1.7 nM at Aurora kinase A [2]; 2 nM at Aurora kinase A [5]; above 25000 nM on Aurora kinase B [6]; 760 nM on Aurora kinase A [12]; 1400 nM on Aurora kinase A [14]. Also, the Kd – broadly, the constant that tells how readily two partners part at equilibrium – in experiment [3] worked out at 480 nM; in experiment [8] it was 450 nM; at Aurora kinase A [11], 5 nM; on Aurora kinase C it was 10.8 nM. Moreover, the Retention time in experiment [7] worked out at 1.29 min. In addition, the Activity entry with HeLa Kyoto is “Dose-dependent effect”. Also, the Drug metabolism in [13] turned out to be 50%. Moreover, the Stability entry in experiment [13] was “Stable”.
